Assay results from article PMC6045484 (ACS Omega, 2018).
≈ marks a conversion by molar mass, not a printed value.

Legend:
[1] = tested on: CQ-sensitive (CQS) and CQ-resistant (CQR) strains; conditions: strain not stated ref 11; cited from earlier work
[2] = tested on: P. falciparum (D6); test: in vitro antimalarial activity, plasmodial LDH; format: cell-based, Plasmodium falciparum; conditions: Plasmodium falciparum, D6, 72 h, read-out: P. falciparum (D6) IC50
[3] = tested on: P. falciparum (W2); test: in vitro antimalarial activity, plasmodial LDH; format: cell-based, Plasmodium falciparum; conditions: Plasmodium falciparum, W2, 72 h, read-out: P. falciparum (W2) IC50, CQ-resistant W2 strain, 72 h
Procedure, shortened: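 P. falciparum-infected erythrocytes (2% parasitemia, 2% hematocrit) in RPMI 1640 with 10% human serum and 60 μg/mL amikacin. Exposed to test compound dilutions for 72 h at 37 °C under 90% N2/5% O2/5% CO2. LDH measured with Malstat reagent (30 min, room temperature), then NBT/PES for 1 h in the dark, stopped with 5% acetic acid, read at 650 nm. IC50 from dose-response curves.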

[4] = tested on: P. berghei (sensitive strain); test: blood-schizontocidal activity against P. berghei infection in mice; format: in vivo, Plasmodium berghei; conditions: Swiss mice
Procedure, shortened: (§1)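 Swiss mice of either sex (about 15–20 g, same age), six per group, inoculated intraperitoneally on day 0 with 1 × 10^7 infected erythrocytes from a donor mouse. Oral test compound at 100, 50, 25 or 10 mg/kg, CQ diphosphate (10 mg/kg/day × 4) or vehicle started 4 h later, on D0 to D+3. Giemsa tail-blood smears on D+4 and D+7. Curative: parasites eliminated, no relapse, all mice surviving to D+60.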

[5] = tested on: multidrug-resistant P. yoelii nigeriensis; test: blood-schizontocidal activity against P. yoelii nigeriensis infection in mice; format: in vivo, Plasmodium yoelii nigeriensis; conditions: Swiss mice
Procedure, shortened: as §1

[6] = tested on: SK-MEL, KB, BT-549, SK-OV-3, VERO and LLC-PK1 cells; test: cytotoxicity, neutral red uptake assay; format: cell-based, mammalian; conditions: highest test concentration 4760 ng/mL
Procedure, shortened: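 Cells seeded at 25 000/well and allowed 24 h to reach confluence. Test compound was then added and incubated 48 h. Viable cells were counted by a modified neutral red uptake method. The panel was four human cancer lines and two noncancerous mammalian kidney lines. Doxorubicin served as positive control and DMSO as negative control.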

[7] = tested on: L. donovani promastigotes; test: in vitro antileishmanial activity, alamarBlue assay; format: cell-based, Leishmania donovani; conditions: Leishmania donovani, 48 h
[8] = tested on: C. albicans ATCC90028; test: in vitro antifungal activity; format: cell-based, Candida albicans
Procedure, shortened: (§2)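 Modified NCCLS broth method in Sabouraud dextrose. Inoculum set by OD630 to 1.5 × 10^3 CFU/mL. Test compound serially diluted in 20% DMSO/saline, duplicate wells, up to 20 μg/mL. Incubated 70–74 h at 35 °C; 530 nm read before and after. IC50 is 50% growth inhibition; MIC is no detectable growth. MFC from clear wells subcultured on agar. Amphotericin B control.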

[9] = tested on: C. glabrata ATCC90030; test: in vitro antifungal activity; format: cell-based, Candida glabrata
Procedure, shortened: as §2

[10] = tested on: C. krusei ATCC6258; test: in vitro antifungal activity; format: cell-based, Candida krusei
Procedure, shortened: as §2

[11] = tested on: C. neoformans ATCC90113; test: in vitro antifungal activity; format: cell-based, Cryptococcus neoformans; conditions: Cryptococcus neoformans
Procedure, shortened: as §2

[12] = tested on: A. fumigatus ATCC 90906; test: in vitro antifungal activity; format: cell-based, Aspergillus fumigatus; conditions: Aspergillus fumigatus
Procedure, shortened: as §2

[13] = tested on: SA (ATCC29213); test: in vitro antibacterial activity; format: cell-based; conditions: Staphylococcus aureus
Procedure, shortened: (§3)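 Test compound serially diluted in 20% DMSO/saline and plated in duplicate, up to 20 μg/mL. Inoculum in cation-adjusted Mueller–Hinton broth, pH 7.3, set by OD630 to 5 × 10^5 CFU/mL. Incubated 16–20 h at 35 °C; 530 nm read before and after. IC50 is 50% growth inhibition; MIC is no detectable growth. MBC from clear wells subcultured on agar. Ciprofloxacin control.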

[14] = tested on: MRSA (ATCC33591); test: in vitro antibacterial activity; format: cell-based, methicillin-resistant Staphylococcus aureus; conditions: Staphylococcus aureus, ATCC33591|MRSA, read-out: MIC, MRSA
Procedure, shortened: as §3

[15] = tested on: M. intracellulare (ATCC23068); test: in vitro antibacterial activity, modified alamarBlue procedure; format: cell-based, Mycobacterium intracellulare; conditions: Mycobacterium intracellulare
Procedure, shortened: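 Modified alamarBlue microplate method. Test compound serially diluted in 20% DMSO/saline, duplicate wells, up to 20 μg/mL. Inoculum 2.0 × 10^6 CFU/mL in Middlebrook 7H9 with OADC, pH 7.3, containing 5% alamarBlue. Incubated 70–74 h at 37 °C, 10% CO2; fluorescence 544ex/590em read before and after. MIC: no blue-to-pink change. MBC by subculturing blue wells on agar. Ciprofloxacin control.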

COc1cc(NC(C)CCCN)c2nc(C(C)(C)C)ccc2c1 (centres unmarked) [2-tert-butylprimaquine]
in vitro antimalarial activity IC50 [1]: 0.039 µg/mL

CCN(CC)CCCC(C)Nc1ccnc2cc(Cl)ccc12 (centres unmarked) [CQ, chloroquine, reference compound]
IC50 [2]: 0.015 µg/mL (≈ 0.0469 µM) | IC50 [3]: 0.14 µg/mL (≈ 0.438 µM) | P. berghei blood-schizontocidal activity (mice cured/treated) ([4]; 10 mg/kg/day × 4, oral): active (2/6) | P. berghei blood-schizontocidal activity (mice cured/treated) ([4]; 25 mg/kg/day × 4, oral): curative (6/6) | P. berghei blood-schizontocidal activity (mice cured/treated) ([4]; 50 mg/kg/day × 4, oral): curative (6/6) | P. berghei blood-schizontocidal activity (mice cured/treated) ([4]; 100 mg/kg/day × 4, oral): curative (6/6) | P. yoelii nigeriensis blood-schizontocidal activity (mice cured/treated) ([5]; 25 mg/kg/day × 4, oral): inactive (0/6) | P. yoelii nigeriensis blood-schizontocidal activity (mice cured/treated) ([5]; 50 mg/kg/day × 4, oral): inactive (0/6) | P. yoelii nigeriensis blood-schizontocidal activity (mice cured/treated) ([5]; 100 mg/kg/day × 4, oral): inactive (0/6) | in vitro antimalarial activity IC50 [1]: 0.113 µg/mL

CCCCCCCOc1c(OC)cc(NC(C)CCCN)c2nc(C(C)(C)C)ccc12 (centres unmarked) [compound 48, N^4-(2-tert-Butyl-5-(heptyloxy)-6-methoxyquinolin-8-yl)pentane-1,4-diamine]
IC50 [2]: 0.05 µg/mL (≈ 0.116 µM) | IC50 [3]: 0.037 µg/mL (≈ 0.0861 µM) | cytotoxicity CTX [6]: NC (NC, not cytotoxic up to 4760 ng/mL (4.76 μg/mL)) | P. berghei blood-schizontocidal activity (mice cured/treated) ([4]; 10 mg/kg/day × 4, oral): active (4/6) | P. berghei blood-schizontocidal activity (mice cured/treated) ([4]; 25 mg/kg/day × 4, oral): curative (6/6) | P. berghei blood-schizontocidal activity (mice cured/treated) ([4]; 50 mg/kg/day × 4, oral): curative (6/6) | P. berghei blood-schizontocidal activity (mice cured/treated) ([4]; 100 mg/kg/day × 4, oral): curative (6/6) | P. yoelii nigeriensis blood-schizontocidal activity (mice cured/treated) ([5]; 25 mg/kg/day × 4, oral): inactive (0/6) | P. yoelii nigeriensis blood-schizontocidal activity (mice cured/treated) ([5]; 50 mg/kg/day × 4, oral): active (3/6) | P. yoelii nigeriensis blood-schizontocidal activity (mice cured/treated) ([5]; 100 mg/kg/day × 4, oral): active (4/6) | IC50 ([7]; read-out: L. donovani IC50, promastigotes, 48 h): 5 µg/mL (≈ 11.6 µM) | IC90 ([7]; read-out: L. donovani IC90, promastigotes, 48 h): > 40 µg/mL | C. albicans MFC [8]: 10.00 µg/mL | C. albicans MIC [8]: 10.00 µg/mL | IC50 ([8]; Candida albicans, ATCC90028, read-out: C. albicans IC50): 4.93 µg/mL (≈ 11.5 µM) | MIC ([8]; Candida albicans, ATCC90028, read-out: C. albicans MIC): 10 µg/mL (≈ 23.3 µM) | C. glabrata MFC [9]: 5.00 µg/mL | C. glabrata MIC [9]: 5.00 µg/mL | C. krusei MFC [10]: 5.00 µg/mL | C. krusei MIC [10]: 5.00 µg/mL | IC50 ([11]; ATCC90113, read-out: C. neoformans IC50): 2.07 µg/mL (≈ 4.82 µM) | MFC ([11]; ATCC90113, read-out: C. neoformans MFC): 2.5 µg/mL (≈ 5.82 µM) | MIC ([11]; ATCC90113, read-out: C. neoformans MIC): 2.5 µg/mL (≈ 5.82 µM) | IC50 ([12]; ATCC90906, read-out: A. fumigatus IC50): 6 µg/mL (≈ 14 µM) | MFC ([12]; ATCC90906, read-out: A. fumigatus MFC): > 20 µg/mL | MIC ([12]; ATCC90906, read-out: A. fumigatus MIC): > 20 µg/mL | IC50 ([13]; ATCC29213, read-out: IC50 (concentration that affords 50% growth inhibition), SA): 2.77 µg/mL (≈ 6.45 µM) | MBC ([13]; ATCC29213, read-out: MBC (minimum bactericidal concentration), SA): 20 µg/mL (≈ 46.5 µM) | MIC ([13]; ATCC29213, read-out: MIC, SA): 5 µg/mL (≈ 11.6 µM) | MIC [14]: 5 µg/mL (≈ 11.6 µM) | IC50 ([15]; ATCC23068, read-out: IC50 (concentration that affords 50% growth inhibition), M. intracellulare): 3.72 µg/mL (≈ 8.66 µM) | MBC ([15]; ATCC23068, read-out: MBC (minimum bactericidal concentration), M. intracellulare): 5 µg/mL (≈ 11.6 µM) | MIC ([15]; ATCC23068, read-out: MIC, M. intracellulare): 5 µg/mL (≈ 11.6 µM)
